Structures are written as SMILES. The source made the active and inactive calls. The calls are words filed in the database; no cut-off is given here.

This is an account of results in ChEMBL document CHEMBL1139233, “Structure-activity relationships of cyclic peptide-based chemokine receptor CXCR4 antagonists: disclosing the importance of side-chain and backbone functionalities” (J Med Chem, 2007).

In assay [1] the target is T1, C-X-C chemokine receptor type 4 (Homo sapiens, UniProt P61073). Kind of assay: Inhibition of [125I]SDF1 binding to CXCR4 transfected in CHO cells. Type of assay: cell-based. In outline:
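CXCR4-expressing stable CHO transfectants were harvested with trypsin-EDTA, recovered 4-5 h in complete medium, and washed in cold PBS with 2 mg/mL BSA. Cells at 1 × 10⁷/mL were incubated with 0.1 nM [¹²⁵I]-SDF-1 for 2 h on ice with agitation. Bound label was separated by centrifugation through oil and gamma-counted.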

Assay [2] deals with Human immunodeficiency virus 1. Nature of the assay: Inhibition of HIV1-induced cytopathogenicity in MT4 cells. Type of assay: functional, organism-based. The conditions noted are these: Human immunodeficiency virus 1, MT4. The method in brief:
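MT-4 cells were grown in RPMI 1640 with 10% heat-inactivated FCS and penicillin/streptomycin. Cells infected with HIV-1 IIIB (X4 strain) at MOI 0.01 were plated at 1.5 × 10⁴ cells/well with various compound concentrations. After 5 days at 37 °C in CO₂, viable cells were counted by MTT. EC50 for protection is the mean of ≥3 independent experiments.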

In assay [3] the target is T1, C-X-C chemokine receptor type 4. Nature of the assay: Antagonist activity against CXCR4 transfected in CHO cells upto 1 uM. Type of assay: functional, cell-based.

T1 sequence (P61073 whole entry): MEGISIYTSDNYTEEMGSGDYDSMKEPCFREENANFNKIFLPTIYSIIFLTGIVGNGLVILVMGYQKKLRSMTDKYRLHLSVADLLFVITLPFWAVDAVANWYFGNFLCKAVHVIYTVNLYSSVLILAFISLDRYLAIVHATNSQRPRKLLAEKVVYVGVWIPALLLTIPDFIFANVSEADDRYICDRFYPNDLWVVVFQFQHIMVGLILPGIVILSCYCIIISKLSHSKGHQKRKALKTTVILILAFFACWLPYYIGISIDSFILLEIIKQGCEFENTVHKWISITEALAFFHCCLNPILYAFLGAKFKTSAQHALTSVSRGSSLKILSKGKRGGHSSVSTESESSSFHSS

Take `CN1CC(=O)N[C@H](Cc2ccc(O)cc2)C(=O)N[C@H](CCCNC(=N)N)C(=O)N[C@@H](CCCNC(=N)N)C(=O)N[C@@H](Cc2ccc3ccccc3c2)C1=O`: in assay [1], the IC50 came to 256 nM.

`N=C(N)NCCC[C@@H]1NC(=O)[C@@H](CCCNC(=N)N)NC(=O)[C@@H](Cc2ccc(O)cc2)NC(=O)CCNC(=O)[C@H](Cc2ccc3ccccc3c2)NC1=O` returned an EC50 in assay [2] of 38 µM. The compound further came in with an IC50 in assay [1] of 350 nM.

`C[C@@H]1NC(=O)[C@H](CCCNC(=N)N)NC(=O)[C@H](CCCNC(=N)N)NC(=O)[C@@H](Cc2ccc(O)cc2)NC(=O)CNC1=O`: in assay [2], the EC50 is above 120 µM. In addition, the IC50 in assay [1] is above 1000 nM. In the case of `N=C(N)NCCC[C@@H]1NC(=O)[C@H](CCCNC(=N)N)NC(=O)[C@@H](Cc2ccc(O)cc2)NC(=O)[C@H]2CCCN2C(=O)[C@H](Cc2ccc3ccccc3c2)NC1=O`, the IC50 in assay [1] is above 1000 nM. The same measure, in the same setting: under `CN1C(=O)[C@H](CCCNC(=N)N)NC(=O)[C@@H](CCCNC(=N)N)NC(=O)[C@@H](Cc2ccc(O)cc2)NC(=O)CNC(=O)[C@@H]1Cc1ccc2ccccc2c1` stands 563 nM. In the case of `C[C@H]1NC(=O)[C@H](Cc2ccc3ccccc3c2)NC(=O)[C@H](CCCNC(=N)N)NC(=O)[C@@H](CCCNC(=N)N)NC(=O)[C@@H](Cc2ccc(O)cc2)NC1=O`, in assay [2], the EC50 was 0.67 µM. In assay [1], this compound showed an IC50 of 11 nM. For `C[C@@H]1NC(=O)[C@H](Cc2ccc3ccccc3c2)NC(=O)[C@H](CCCNC(=N)N)NC(=O)[C@H](CCCNC(=N)N)NC(=O)[C@@H](Cc2ccc(O)cc2)NC1=O` the same measures were 20 µM and 170 nM. As for `C[C@H]1NC(=O)CNC(=O)[C@H](Cc2ccc3ccccc3c2)NC(=O)[C@H](CCCNC(=N)N)NC(=O)[C@H](CCCNC(=N)N)NC1=O`, the EC50 in assay [2] is 115 µM. The IC50 in assay [1] is above 1000 nM. Consider `C[C@@H]1NC(=O)CNC(=O)[C@@H](Cc2ccc(O)cc2)NC(=O)[C@@H](CCCNC(=N)N)NC(=O)[C@H](CCCNC(=N)N)NC1=O`, for which the result in assay [3] was inactive. In the case of `N=C(N)NCCC[C@@H]1NC(=O)[C@@H](CCCNC(=N)N)NC(=O)[C@@H](Cc2ccc(O)cc2)NC(=O)[C@H]2CCCN2C(=O)[C@H](Cc2ccc3ccccc3c2)NC1=O`, the IC50 in assay [1] is above 1000 nM. Take `C[C@@H]1NC(=O)[C@H](CCCNC(=N)N)NC(=O)[C@@H](Cc2ccc(O)cc2)NC(=O)CNC(=O)[C@H](Cc2ccc3ccccc3c2)NC1=O`: the EC50 in assay [2] is above 120 µM. In assay [1], the half-maximal inhibitory concentration (IC50) is above 1000 nM. For `CN1C(=O)[C@@H](CCCNC(=N)N)NC(=O)[C@@H](Cc2ccc(O)cc2)NC(=O)CNC(=O)[C@H](Cc2ccc3ccccc3c2)NC(=O)[C@@H]1CCCNC(=N)N` the same measures were 0.782 µM and 21 nM. `N=C(N)NCCC[C@@H]1NC(=O)[C@@H](CCCNC(=N)N)NC(=O)[C@@H](Cc2ccc(O)cc2)NC(=O)[C@@H]2CCCCN2C(=O)[C@H](Cc2ccc3ccccc3c2)NC1=O`: the IC50 in assay [1] stood at 640 nM. In turn, `CN1C(=O)[C@H](CCCNC(=N)N)NC(=O)[C@@H](Cc2ccc(O)cc2)NC(=O)CNC(=O)[C@H](Cc2ccc3ccccc3c2)NC(=O)[C@@H]1CCCNC(=N)N` returned an EC50 in assay [2] of 9.53 µM. Moreover, the IC50 in assay [1] amounted to 99 nM.

Take `N=C(N)NCCC[C@@H]1NC(=O)[C@H](CCCNC(=N)N)NC(=O)[C@@H](Cc2ccc(O)cc2)NC(=O)CNC(=O)[C@H](Cc2ccc3ccccc3c2)NC1=O`: the EC50 in assay [2] stood at 0.16 µM. Regarding `C[C@@H]1NC(=O)[C@H](Cc2ccc3ccccc3c2)NC(=O)CNC(=O)[C@@H](Cc2ccc(O)cc2)NC(=O)[C@@H](CCCNC(=N)N)NC1=O`, in assay [3], the outcome was inactive. In turn, `C[C@H]1NC(=O)CNC(=O)[C@H](Cc2ccc3ccccc3c2)NC(=O)[C@H](CCCNC(=N)N)NC(=O)[C@@H](CCCNC(=N)N)NC1=O` showed an EC50 in assay [2] of 29 µM. The compound also gave an IC50 in assay [1] of 130 nM. With `C[C@@H]1NC(=O)[C@@H](Cc2ccc(O)cc2)NC(=O)CNC(=O)[C@H](Cc2ccc3ccccc3c2)NC(=O)[C@H](CCCNC(=N)N)NC1=O`, the EC50 in assay [2] turned out to be 12 µM.

With `CN1C(=O)[C@@H](Cc2ccc(O)cc2)NC(=O)CNC(=O)[C@H](Cc2ccc3ccccc3c2)NC(=O)[C@H](CCCNC(=N)N)NC(=O)[C@@H]1CCCNC(=N)N`, in assay [2], a half-maximal effect (EC50) was put at 1.4 µM. This EC50 is about 8.6-fold lower than that of the compound before. `C[C@H]1NC(=O)[C@H](Cc2ccc3ccccc3c2)NC(=O)[C@H](CCCNC(=N)N)NC(=O)[C@H](CCCNC(=N)N)NC(=O)[C@@H](Cc2ccc(O)cc2)NC1=O` showed an EC50 in assay [2] of 0.49 µM. Further, the IC50 in assay [1] came to 11 nM. `N=C(N)NCCC[C@@H]1NC(=O)[C@H](CCCNC(=N)N)NC(=O)[C@@H](Cc2ccc(O)cc2)NC(=O)[C@H]2CCCCN2C(=O)[C@H](Cc2ccc3ccccc3c2)NC1=O` gave an IC50 in assay [1] above 1000 nM. In assay [2], `C[C@@H]1NC(=O)[C@H](CCCNC(=N)N)NC(=O)[C@@H](CCCNC(=N)N)NC(=O)[C@@H](Cc2ccc(O)cc2)NC(=O)CNC1=O` yielded an EC50 above 120 µM. The IC50 in assay [1] is above 1000 nM. On to `C[C@@H]1NC(=O)[C@H](Cc2ccc3ccccc3c2)NC(=O)[C@H](CCCNC(=N)N)NC(=O)[C@@H](CCCNC(=N)N)NC(=O)[C@@H](Cc2ccc(O)cc2)NC1=O`, for which the EC50 in assay [2] came out at 10 µM. Moreover, the IC50 in assay [1] is 92 nM. As for `C[C@@H]1NC(=O)[C@H](Cc2ccc3ccccc3c2)NC(=O)CNC(=O)[C@@H](Cc2ccc(O)cc2)NC(=O)[C@H](CCCNC(=N)N)NC1=O`, in assay [3], the outcome was inactive. As for `C[C@@H]1NC(=O)[C@H](CCCNC(=N)N)NC(=O)[C@H](CCCNC(=N)N)NC(=O)[C@@H](Cc2ccc(O)cc2)NC(=O)CN(C)C1=O`, the IC50 in assay [1] (cho) is 167 nM. On to `N=C(N)NCCC[C@@H]1NC(=O)[C@@H](CCCNC(=N)N)NC(=O)[C@@H](Cc2ccc(O)cc2)NC(=O)CNC(=O)[C@H](Cc2ccc3ccccc3c2)NC1=O`, for which the response in assay [2] was half-maximal at 0.39 µM (EC50).

`N=C(N)NCCC[C@@H]1NC(=O)[C@@H](CCCNC(=N)N)NC(=O)[C@@H](Cc2ccc(O)cc2)NC(=O)[C@H]2CCCCN2C(=O)[C@H](Cc2ccc3ccccc3c2)NC1=O` gave an IC50 in assay [1] above 1000 nM. Same read-out and setting: under `CN1C(=O)[C@H](CCCNC(=N)N)NC(=O)[C@H](CCCNC(=N)N)NC(=O)[C@@H](Cc2ccc(O)cc2)NC(=O)CNC(=O)[C@@H]1Cc1ccc2ccccc2c1` stands 250 nM. For the compound `N=C(N)NCCC[C@@H]1NC(=O)[C@H](CCCNC(=N)N)NC(=O)[C@@H](Cc2ccc(O)cc2)NC(=O)CCNC(=O)[C@H](Cc2ccc3ccccc3c2)NC1=O`, the EC50 in assay [2] stood at 3 µM. The compound also came in with an IC50 in assay [1] of 47 nM. On to `C[C@H]1NC(=O)[C@@H](Cc2ccc(O)cc2)NC(=O)CNC(=O)[C@H](Cc2ccc3ccccc3c2)NC(=O)[C@H](CCCNC(=N)N)NC1=O`, for which the EC50 in assay [2] came out at 16 µM. This lies in the double-digit micromolar range. Regarding `C[C@@H]1NC(=O)CNC(=O)[C@@H](Cc2ccc(O)cc2)NC(=O)[C@H](CCCNC(=N)N)NC(=O)[C@H](CCCNC(=N)N)NC1=O`, in assay [3], the result was inactive. For `N=C(N)NCCC[C@@H]1NC(=O)[C@H](CCCNC(=N)N)NC(=O)[C@@H](Cc2ccc(O)cc2)NC(=O)[C@@H]2CCCN2C(=O)[C@H](Cc2ccc3ccccc3c2)NC1=O`, the half-maximal inhibitory concentration (IC50) in assay [1] was above 1000 nM. The same measure, in the same setting: the value for `N=C(N)NCCC[C@@H]1NC(=O)[C@H](CCCNC(=N)N)NC(=O)[C@@H](Cc2ccc(O)cc2)NC(=O)[C@@H]2CCCCN2C(=O)[C@H](Cc2ccc3ccccc3c2)NC1=O` was above 1000 nM; that for `N=C(N)NCCC[C@@H]1NC(=O)[C@@H](CCCNC(=N)N)NC(=O)[C@@H](Cc2ccc(O)cc2)NC(=O)[C@@H]2CCCN2C(=O)[C@H](Cc2ccc3ccccc3c2)NC1=O` was above 1000 nM. In turn, `C[C@@H]1NC(=O)[C@@H](CCCNC(=N)N)NC(=O)[C@@H](Cc2ccc(O)cc2)NC(=O)CNC(=O)[C@H](Cc2ccc3ccccc3c2)NC1=O` registered an EC50 in assay [2] of 60 µM. The compound also registered an IC50 in assay [1] above 1000 nM. Compound `CN1C(=O)[C@@H](Cc2ccc(O)cc2)NC(=O)CNC(=O)[C@H](Cc2ccc3ccccc3c2)NC(=O)[C@H](CCCNC(=N)N)NC(=O)[C@H]1CCCNC(=N)N` displayed an EC50 in assay [2] of 0.088 µM. In assay [1], the IC50 is 3 nM. In assay [1], `CN1C(=O)CNC(=O)[C@H](Cc2ccc3ccccc3c2)NC(=O)[C@H](CCCNC(=N)N)NC(=O)[C@H](CCCNC(=N)N)NC(=O)[C@H]1Cc1ccc(O)cc1` displayed an IC50 of 128 nM. The same measure, in the same setting: under `CN1C(=O)CNC(=O)[C@H](Cc2ccc3ccccc3c2)NC(=O)[C@H](CCCNC(=N)N)NC(=O)[C@@H](CCCNC(=N)N)NC(=O)[C@H]1Cc1ccc(O)cc1` stands 157 nM.
